Series [1] is described as follows: melting temperature; fluorescence melt of hairpins on a sequencing array, two-state fit, raised by 9.35 °C to match UV melts. Conditions: sodium 0.088 M. The essentials:
(§1)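 In 50 mM Na-HEPES pH 8.0 containing 25 mM NaCl, hairpins from the library on a sequenced MiSeq flow cell were imaged for Cy3 fluorescence at 2.5 °C steps up to 60 °C, with Cy3 and quencher oligos annealed. After normalisation to pre-quench Cy3 and to control constructs, two-state fits with bootstrapping gave melting temperature and folding enthalpy. Four replicates were combined by inverse-variance weighting, and fitted temperatures were shifted up by 9.35 °C to match UV melts.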

The nature of series [2]: folding enthalpy; higher = less favourable; fluorescence melt of hairpins on a sequencing array, two-state fit. Conditions: sodium 0.088 M. In short, it runs like this:
as §1

Turning to GATACCGAAAGGTTGATC ((((((....)))..))), the Tm in series [1] turned out to be 31.4 °C. For the same sequence, in series [2], the folding enthalpy is -13.6 kcal/mol.
In the case of GTTCTTACGAAAGTAAAC (((..(((....)))))), the Tm in series [1] was 21.9 °C. Also, the folding enthalpy in series [2] is -6.21 kcal/mol.
With GGGTGGAAACACCC (((((....))))), the Tm in series [1] turned out to be 63.5 °C. Also, in series [2], the folding enthalpy is -28.2 kcal/mol.
Turning to GACTCCGAAAGGATCGTC ((((((....)))..))), in series [1], the Tm came to 42.1 °C. In addition, in series [2], the folding enthalpy was -23.3 kcal/mol.
With GGGCACGAAAGTGTCCCC ((((((....)))..))), in series [1], the Tm was found to be 65.1 °C. Further, in series [2], the folding enthalpy is -12 kcal/mol.
On the same counts, the results for GATCTGCTATCAGATC ((((((....)))))) are 49.6 °C and -35.3 kcal/mol.
Regarding GATCCCGACGGGGATC ((((((....)))))), in series [1], the Tm came out at 65.8 °C. Also, the folding enthalpy in series [2] was -27.8 kcal/mol.
Consider GCAACAGGAAACTGCTGC (((.(((....))).))), for which the Tm in series [1] was 44.6 °C. The folding enthalpy in series [2] is -30.2 kcal/mol.
In the case of GCAGAGCGAAAGCGTTGC (((..((....))..))), the Tm in series [1] came out at 62 °C. Also, in series [2], the folding enthalpy was -19.4 kcal/mol.
In the case of GTTCGGCCGAAAGGCAAC (((..(((....)))))), the Tm in series [1] amounted to 31.3 °C. Also, the folding enthalpy in series [2] is -6.89 kcal/mol.
For GAGAGAGGAAACTCTTTC ((.((((....)))).)), in that order: 29.9 °C and -20.5 kcal/mol.
Take GTTTCCGAAAGGAAAAAC ((((((....)))..))): in series [1], the Tm is 36.8 °C. Moreover, in series [2], the folding enthalpy is -15.1 kcal/mol.
In the case of GAGAAGCGAAAGCTACTC (((.(((....))).))), in series [1], the Tm stood at 49.9 °C. Besides, the folding enthalpy in series [2] was -28.8 kcal/mol.
Regarding GTATATGGAAACATATGC (.(((((....))))).), the Tm in series [1] turned out to be 36.5 °C. In addition, the folding enthalpy in series [2] is -25 kcal/mol.
Regarding GTGTCCGAAAGGATACAC ((((((....)))..))), the Tm in series [1] was 49 °C. For the same sequence, in series [2], the folding enthalpy is -18.7 kcal/mol.
On the same counts, the results for GGGCGGACGAAAGTCCCC (((..(((....)))))) are 50.6 °C and -13.8 kcal/mol.
With GCGCTTGGAAACGAGTGC ((.((.(....).)).)), the Tm in series [1] came out at 46.1 °C. In series [2], the folding enthalpy was -32.8 kcal/mol.
In the case of GATCTTGCTAAAGATC ((((((....)))))), the Tm in series [1] was 53.2 °C. The folding enthalpy in series [2] was -38.1 kcal/mol.
For GTATCGGGAAACCGATAC (((((((....))))))), in that order: 62.2 °C and -42.3 kcal/mol.
For GTCATCGAAAGATATGAC ((((((....)))..))), the Tm in series [1] is 34.6 °C. For the same sequence, in series [2], the folding enthalpy was -20 kcal/mol.
GCGTCCGAAAGGATACGC ((((((....)))..))): the Tm in series [1] is 55.5 °C. In series [2], the folding enthalpy is -29.2 kcal/mol.
On the same counts, the results for GGCTCAACGAAAGTTGCC (((..(((....)))))) are 38.2 °C and -13.7 kcal/mol.
As to GTTACCCGAAAGGGAAC (((.(((....)))))), the Tm in series [1] amounted to 43.7 °C. The folding enthalpy in series [2] was -17.1 kcal/mol.
On the same counts, the results for GGAAGCGGAAACGTTTCC ((((.((....)).)))) are 49.8 °C and -39.7 kcal/mol.
For GATCCTTTACAGGATC ((((((....)))))), in that order: 51.1 °C and -51.6 kcal/mol.
GTAAGACGAAAGTCCTAC (((.(((....))).))): the Tm in series [1] is 34.7 °C. The folding enthalpy in series [2] is -15.7 kcal/mol.
On the same counts, the results for GAGCCAGCGAAAGCTCTC (((..(((....)))))) are 34.8 °C and -10.3 kcal/mol.
For GACGAGGGAAACCCCGTC ((((.((....)).)))), in that order: 51 °C and -31.4 kcal/mol.
Regarding GAAATACGAAAGTATTC (((.(((....)))))), the Tm in series [1] was determined as 38.9 °C. The folding enthalpy in series [2] is -12.8 kcal/mol.
On the same counts, the results for GGGGTTCGAAAGAATCCC (((.(((....))).))) are 58.6 °C and -43.8 kcal/mol.
As for TAGTTGAAAAACTA (((((....))))), the Tm in series [1] came to 27.4 °C. For the same sequence, in series [2], the folding enthalpy is -11.8 kcal/mol.
With GTTTGCGAAAGCATAAC ((((((....))).))), in series [1], the Tm was determined as 43 °C. The folding enthalpy in series [2] was -17.3 kcal/mol.
On the same counts, the results for GAAGGCCGAAAGGCGTTC (((.(((....))).))) are 57 °C and -26.3 kcal/mol.
For the sequence GATCGACGAGTCGATC ((((((....)))))), the Tm in series [1] stood at 64 °C. The folding enthalpy in series [2] is -45.8 kcal/mol.
GTGAAGGCGAAAGCCCAC (((..(((....)))))): the Tm in series [1] was 46.7 °C. For the same sequence, the folding enthalpy in series [2] was -15.6 kcal/mol.
Take GCGTTGGGAAACCAATGC ((.((((....)))).)): in series [1], the Tm was determined as 54.3 °C. The folding enthalpy in series [2] is -43.2 kcal/mol.
GCTTCCGAAAGGAGTAGC ((((((....)))..))): the Tm in series [1] was found to be 43.6 °C. Further, the folding enthalpy in series [2] is -24.3 kcal/mol.

These data come from the array DNA melting data of Ke et al. (doi:10.1101/2024.01.08.574731).
